Article PMC11031320 (Cell chemical biology, 2024)
“Also recorded” adds a separate entry of the source. Read-outs that look alike come from different tables or passages of the source.

Experiments:
P. berghei ANKA = assay: Liver stage parasite load in HuH7 cells; assay type: cell-based, Plasmodium berghei; details: for EC50: Plasmodium berghei, Huh-7, 44 h, read-out: EC50, liver stage P. berghei; for relative P. berghei parasite load in HuH7 cells: at ~30 μM
[1] = target: wild-type (WT) HsHsp90 nucleotide-binding domain (NBD) (Homo sapiens, UniProt P07900); assay: FITC-GA competition, wild-type HsHsp90 nucleotide-binding domain
HsHsp90 [2] = target: T1, HsHsp90 (Homo sapiens, UniProt P07900); assay: FITC-geldanamycin competitive binding assay
P. falciparum proteasome = assay type: biochemical, Plasmodium falciparum
P. falciparum 3D7 = assay: Asexual blood stage parasite inhibition assay; assay type: cell-based; details: Plasmodium falciparum, 3D7, 72 h, read-out: EC50, blood stage P. falciparum 3D7
In short: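 Ring-stage 3D7 cultures (2% parasitemia, 1% hematocrit) were exposed to test compound at 0–50 μM (0.5% DMSO) for 72 h at 37 °C under 3% O2/5% CO2/92% N2. Controls were DMSO and quinacrine (1 μM). Cells were lysed in saponin/Triton X-100 buffer with 10X SYBR Green I and stained 24 h at RT in the dark. Fluorescence was read at Ex 485/Em 535 and normalized to controls. 2–3 replicates, 2–4 independent experiments.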

HuH7 cells = assay: HuH7 host cell viability; assay type: cell-based, human; details: at 10 μM
[3] = tested on: HsHsp90 NBD L122I/G125S/A126G and Q23N; assay: FITC-GA competition, other HsHsp90 NBD variants; assay type: binding, human; details: compared to WT HsHsp90 NBD
In short: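 Fluorescence polarization displacement of 1.0 nM FITC-geldanamycin from each His-tagged human Hsp90 NBD variant (25 nM). Buffer was 20 mM HEPES pH 7.3, KCl, MgCl2, Na2MoO4, DTT, 0.01% NP-40. Test compound was dosed at 0–10 μM with 1% final DMSO. Plates were held overnight at 4 °C in the dark, then read at Ex 480/Em 535. Percent bound was normalized to protein-only and protein-free tracer controls. At least 4 independent determinations.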

PfHsp90 [4] = assay: FITC-geldanamycin competitive binding assay; details: ratio of HsHsp90 to PfHsp90 affinity
PfHsp90 [5] = target: T2, PfHsp90 (Plasmodium falciparum, UniProt Q8IC05); assay: FITC-geldanamycin competitive binding assay
HsHsp90 NBD E25D/K112R = HsHsp90 NBD E25D/K112R (Homo sapiens, UniProt P07900, E25D/K112R); assay: FITC-GA competition, salt bridge double mutant HsHsp90 NBD; assay type: binding
HsHsp90 [6] = target: T1, HsHsp90; details: read-out: Kd of FITC-GA to full-length HsHsp90; cited from earlier work
PfHsp90 [7] = target: T2, PfHsp90; details: cited from earlier work
20S particles = assay: Native gel in-gel Suc-LLVY-AMC hydrolysis, 20S band after SDS activation; assay type: cell-based, Plasmodium falciparum
26S proteasome = assay: Native gel in-gel Suc-LLVY-AMC hydrolysis, 26S band; assay type: cell-based, Plasmodium falciparum
[8] = tested on: P. falciparum gametocytes (NF54 peg4-tdTomato); assay: Gametocyte inhibition assay; assay type: cell-based; details: Plasmodium falciparum
[9] = lysate treated with epoxomicin vs DMSO
[10] = 10 μM, 3 hours, cycloheximide 50 μM co-treatment
[11] = NF54, 24 h, read-out: early gametocyte viability
[12] = NF54, 240 h, read-out: late gametocyte viability

## CCOC(=O)NCc1ccc(-n2c(-c3cc(C(C)C)c(O)cc3O)n[nH]c2=S)cc1 [BX-2819]
P. berghei ANKA
  EC50: 1.5 ± 0.41 µM
  relative P. berghei parasite load in HuH7 cells: near zero
[1]
  Ki: 0.019 ± 0.004 µM
HsHsp90 [2]
  Ki: 0.049 ± 0.0043 µM
P. falciparum proteasome; 100 μM BX-2819 with 3 μM purified PfHsp90
  reaction rate compared to DMSO control: not different from the DMSO control
P. falciparum proteasome; BX-2819 10–100 μM with PfHsp90 3 μM
  Suc-LLVY-AMC hydrolysis in PfHsp90-treated samples: reduced hydrolysis in a dose-dependent manner; also recorded: negated the increased rate
P. falciparum 3D7
  EC50: 0.74 ± 0.034 µM
HuH7 cells
  decrease of HuH7 viability: ≤ 50%
[3]
  change in affinity for other HsHsp90 NBD constructs: unaltered
PfHsp90 [4]
  selectivity to PfHsp90 over HsHsp90: 2.0 fold
PfHsp90 [5]
  Ki: 0.024 ± 0.0044 µM
PfHsp90 [5]; BX-2819 10 μM
  displacement of FITC-GA from PfHsp90: displaces FITC-GA
HsHsp90 NBD E25D/K112R
  Ki: 0.013 ± 0.0025 µM

## CO[C@H]1/C=C\C=C(/C)C(=O)NC2=CC(=O)C(NCCCCCCNC(=S)Nc3ccc(-c4c5ccc(=O)cc-5oc5cc(O)ccc45)c(C(=O)O)c3)=C(C[C@@H](C)C[C@H](OC)[C@H](O)[C@@H](C)/C=C(\C)[C@@H]1OC(N)=O)C2=O [FITC-GA]
HsHsp90 [6]
  Kd: 0.023 µM
PfHsp90 [7]; read-out: Kd of FITC-GA to full-length PfHsp90
  Kd: 0.042 µM

## CC[C@@H](C)Nc1cc(C(=O)NC2C[C@H]3CC[C@@H](C2)N3c2ccc(C(=O)C3CC3)cn2)c(C)cc1C(N)=O (stereo partly drawn) [XL888]
P. berghei ANKA
  EC50: 0.24 ± 0.045 µM
  relative P. berghei parasite load in HuH7 cells: near zero
[1]
  Ki: 0.068 ± 0.023 µM
HsHsp90 [2]
  Ki: 0.13 ± 0.03 µM
P. falciparum 3D7
  EC50: 0.33 ± 0.11 µM
HuH7 cells
  decrease of HuH7 viability: ≤ 50%
[3]
  change in affinity for other HsHsp90 NBD constructs: no significant differences
PfHsp90 [4]
  selectivity to PfHsp90 over HsHsp90: 4.8 fold
PfHsp90 [5]
  Ki: 0.027 ± 0.0078 µM
HsHsp90 NBD E25D/K112R
  Ki: 0.0096 ± 0.0016 µM
  improvement in affinity to E25D/K112R double mutant compared to WT HsHsp90 NBD: 7 fold

## CC(C)C[C@H](NC(=O)[C@H](Cc1ccccc1)NC(=O)c1cnccn1)B(O)O [bortezomib]
P. falciparum proteasome; bortezomib 25 μM, 180 min, compared to DMSO
  Suc-LLVY-AMC hydrolysis in P. falciparum lysate: significantly reduced; also recorded: decreased total hydrolysis

## CC[C@H](C)[C@H](NC(=O)[C@H]([C@@H](C)CC)N(C)C(C)=O)C(=O)N[C@H](C(=O)N[C@@H](CC(C)C)C(=O)[C@@]1(C)CO1)[C@@H](C)O [epoxomicin]
20S particles; [9]
  activated 20S band: reduced
26S proteasome; [9]
  26S band: reduced

## COC1=C2C[C@@H](C)C[C@H](OC)[C@H](O)[C@@H](C)/C=C(\C)[C@H](OC(N)=O)[C@@H](OC)/C=C\C=C(/C)C(=O)NC(=CC1=O)C2=O [geldanamycin]
20S particles; [10]
  latent 20S particles (after activation) compared to DMSO control: 158%
26S proteasome; [10]
  proportion of active 26S proteasomes compared to DMSO control: 63%
[8]; [11]
  viability at 1 µM: 37%
  viability at 10 µM: 16%
[8]; [12]
  viability at 1 µM: 71%
  viability at 10 µM: 56%

## COc1ccc2c(c1)[nH]c1c(C)nccc12 [harmine]
PfHsp90 [7]
  affinity: micromolar
